Data taken from ChEMBL document CHEMBL1159098, “A new series of flavones, thioflavones, and flavanones as selective monoamine oxidase-B inhibitors” (Bioorg Med Chem, 2010).

How the values were obtained:
[1] = Inhibition of human monoamine oxidase
[2] = molecular target: T1, Amine oxidase [flavin-containing] A (Homo sapiens, UniProt P21397); experiment: Inhibition of human recombinant MAOA expressed in BTI-TN-5B1-4 cells at 100 uM by para-tyramine oxidation assay; type: cell-based; details: for inhibition (INH): human, bti-tn-5b1-4, 100 µM; for inhibition at 100 µM: BTI-TN-5B1-4, human
T1 sequence (P21397 whole entry): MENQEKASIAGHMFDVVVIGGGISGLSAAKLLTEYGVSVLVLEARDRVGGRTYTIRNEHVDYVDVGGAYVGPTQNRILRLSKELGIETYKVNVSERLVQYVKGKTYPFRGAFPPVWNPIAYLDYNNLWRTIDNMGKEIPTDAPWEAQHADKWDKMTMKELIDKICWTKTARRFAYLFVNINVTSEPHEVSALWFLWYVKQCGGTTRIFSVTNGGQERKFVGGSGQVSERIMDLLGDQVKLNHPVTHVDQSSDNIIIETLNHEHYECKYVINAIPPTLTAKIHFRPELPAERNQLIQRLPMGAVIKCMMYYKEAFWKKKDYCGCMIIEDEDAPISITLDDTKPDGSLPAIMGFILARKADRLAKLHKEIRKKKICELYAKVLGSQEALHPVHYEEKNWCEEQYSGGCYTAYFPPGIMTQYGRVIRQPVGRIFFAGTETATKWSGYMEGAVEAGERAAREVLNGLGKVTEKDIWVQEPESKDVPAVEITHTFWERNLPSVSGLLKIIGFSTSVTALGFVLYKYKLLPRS

[3] = molecular target: T2, Amine oxidase [flavin-containing] B (Homo sapiens, UniProt P27338); type: cell-based, BTI-TN-5B1-4
T2 sequence (P27338 whole entry): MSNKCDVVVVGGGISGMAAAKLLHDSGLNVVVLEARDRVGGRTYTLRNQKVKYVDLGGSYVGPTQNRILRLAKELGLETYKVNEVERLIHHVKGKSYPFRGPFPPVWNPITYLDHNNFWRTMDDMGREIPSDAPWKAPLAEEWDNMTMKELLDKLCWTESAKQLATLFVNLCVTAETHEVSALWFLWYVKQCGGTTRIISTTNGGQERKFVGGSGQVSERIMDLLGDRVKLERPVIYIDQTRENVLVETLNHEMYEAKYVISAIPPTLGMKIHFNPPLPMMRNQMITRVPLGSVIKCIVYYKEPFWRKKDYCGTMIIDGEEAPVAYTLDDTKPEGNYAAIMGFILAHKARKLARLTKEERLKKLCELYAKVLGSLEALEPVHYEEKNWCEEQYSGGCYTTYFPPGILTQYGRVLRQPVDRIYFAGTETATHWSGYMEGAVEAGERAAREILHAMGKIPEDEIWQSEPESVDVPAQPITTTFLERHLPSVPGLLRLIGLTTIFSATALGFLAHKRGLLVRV

Homo sapiens = organism: Homo sapiens; experiment: Selectivity for human MAOB over human MAOA
Method in brief: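 Selectivity index = IC50(hMAO-A)/IC50(hMAO-B), both from Amplex Red/p-tyramine fluorimetric assays on insect-cell recombinant enzymes.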

[4] = molecular target: T2, Amine oxidase [flavin-containing] B; experiment: Inhibition of human recombinant MAOB expressed in BTI-TN-5B1-4 cells at 100 uM by para-tyramine oxidation assay; type: cell-based; details: for inhibition at 100 µM: BTI-TN-5B1-4, human; for inhibition (INH): human, bti-tn-5b1-4, 100 µM
[5] = molecular target: T1, Amine oxidase [flavin-containing] A; experiment: Inhibition of human MAOA
Method in brief: (§1)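 Recombinant human MAO-A or -B as microsomes from baculovirus-infected BTI-TN-5B1-4 insect cells, dosed to oxidize 165 pmol p-tyramine/min in controls (A 1.1 µg, B 7.5 µg protein). Preincubated with inhibitor 15 min at 37 °C in 0.05 M sodium phosphate pH 7.4. Started with 1 mM p-tyramine, 200 µM Amplex Red, 1 U/ml HRP (final). Resorufin fluorescence (ex 545/em 590 nm) read over 15 min at 37 °C, background subtracted.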

[6] = molecular target: T2, Amine oxidase [flavin-containing] B; experiment: Inhibition of human MAOB; method in brief: as §1

inhibition (INH) [2]	IC50 [3]	Ratio IC50 (Homo sapiens)	SMILES	other results
Not Active	4.41 µM	> 23	O=C1CC(c2ccc(F)cc2)Oc2ccccc21 (racemic)	–
Not Active	3.62 µM	> 28	Cc1ccc2c(c1)OC(c1ccccc1)CC2=O (racemic)	–
Not Active	–	–	Cc1ccc2c(=S)cc(-c3ccccc3)oc2c1	inhibition at 100 µM [4]: 40%
Not Active	2.07 µM	> 48	Cc1ccc(C2CC(=O)c3ccccc3O2)cc1 (racemic)	–
Not Active	6.69 µM	> 15	Cc1ccc(-c2cc(=S)c3ccccc3o2)cc1	–
Not Active	–	–	Cc1ccc2c(=O)cc(-c3ccc(F)cc3)oc2c1	inhibition at 100 µM [4]: 40%
Not Active	0.59 µM	> 169	Cc1ccc([C@@H]2CC(=O)c3ccc(C)cc3O2)cc1	–
Not Active	0.17 µM	> 588	COc1ccc2c(c1)OC(c1ccc(F)cc1)CC2=O (racemic)	–
Not Active	–	–	COc1ccc(-c2cc(=S)c3ccc(F)cc3o2)cc1	inhibition at 100 µM [4]: 40%
Not Active	6.72 µM	> 15	Cc1ccc(-c2cc(=S)c3ccc(C)cc3o2)cc1	–
–	1.61 µM	> 62	Cc1ccc(-c2cc(=S)c3ccc(F)cc3o2)cc1	inhibition at 100 µM [2]: 40%
Not Active	0.16 µM	> 625	Cc1ccc(C2CC(=O)c3ccc(F)cc3O2)cc1 (racemic)	–
Not Active	–	–	Cc1ccc2c(=O)cc(-c3ccccc3)oc2c1 [7-METHYLFLAVONE]	inhibition (INH) [4]: Not Active
Not Active	–	–	COc1ccc2c(=S)cc(-c3ccc(F)cc3)oc2c1	inhibition at 100 µM [4]: 40%
Not Active	2.38 µM	> 42	Cc1ccc(-c2cc(=O)c3ccccc3o2)cc1	–
Not Active	0.53 µM	> 189	Cc1ccc([C@H]2CC(=O)c3ccc(C)cc3O2)cc1	–
–	1.34 µM	> 75	COc1ccc(-c2cc(=O)c3ccc(F)cc3o2)cc1	inhibition at 100 µM [2]: 40%
Not Active	0.67 µM	> 149	O=C1CC(c2ccc(F)cc2)Oc2cc(F)ccc21 (racemic)	–
Not Active	–	–	COc1ccc2c(=S)cc(-c3ccccc3)oc2c1	inhibition at 100 µM [4]: 40%

Second part, the molecule before the results:

SMILES	inhibition (INH) [2]	IC50 [3]	Ratio IC50 (Homo sapiens)	other results
COc1c(O)cc2oc(-c3ccc(O)c(O)c3)cc(=O)c2c1O [EUPAFOLIN]	–	–	–	IC50 [1]: 25 µM
Cc1ccc(C2CC(=O)c3ccc(C)cc3O2)cc1 (racemic)	Not Active	0.5 µM	> 200	–
COc1ccc2c(c1)OC(c1ccccc1)CC2=O (racemic)	Not Active	1.47 µM	> 68	–
COc1ccc(-c2cc(=S)c3ccccc3o2)cc1	–	0.48 µM	> 208	inhibition at 100 µM [2]: 40%
Cc1ccc2c(=S)cc(-c3ccc(F)cc3)oc2c1	Not Active	–	–	inhibition at 100 µM [4]: 40%
Fc1ccc(-c2cc(=S)c3ccccc3o2)cc1	Not Active	–	–	inhibition (INH) [4]: Not Active
O=c1cc(-c2ccccc2)oc2cc(F)ccc12 [7-FLUOROFLAVONE]	–	12.9 µM	> 7.7	inhibition at 100 µM [2]: 40%
COc1ccc2c(=O)cc(-c3ccccc3)oc2c1 [7-METHOXYFLAVONE]	Not Active	–	–	inhibition at 100 µM [4]: 40%
O=c1cc(-c2ccccc2)oc2ccccc12 [FLAVONE]	–	–	–	inhibition at 100 µM [2]: 40%; inhibition (INH) [4]: Not Active
S=c1cc(-c2ccccc2)oc2ccccc12	Not Active	–	–	inhibition at 100 µM [4]: 40%
COc1ccc(-c2cc(=O)c3ccccc3o2)cc1 [4'-METHOXYFLAVONE]	–	27.9 µM	> 3.6	inhibition at 100 µM [2]: 40%
Cc1ccc(-c2cc(=O)c3ccc(C)cc3o2)cc1	–	–	–	inhibition at 100 µM [2]: 40%; inhibition at 100 µM [4]: 40%
COc1ccc(C2CC(=O)c3ccc(OC)cc3O2)cc1 (racemic) [LIQUIRITIGENIN DIMETHYL ETHER]	Not Active	7.18 µM	> 14	–
COc1ccc(-c2cc(=S)c3ccc(OC)cc3o2)cc1	Not Active	3.34 µM	> 30	–
O=c1cc(-c2ccc(F)cc2)oc2cc(F)ccc12	Not Active	–	–	–
Cc1ccc(-c2cc(=O)c3ccc(F)cc3o2)cc1	Not Active	4.33 µM	> 23	–
Fc1ccc2c(=S)cc(-c3ccccc3)oc2c1	–	–	–	inhibition at 100 µM [2]: 40%; inhibition at 100 µM [4]: 40%
COc1ccc(-c2cc(=S)c3ccc(C)cc3o2)cc1	Not Active	–	–	inhibition at 100 µM [4]: 40%
COc1ccc(C2CC(=O)c3ccc(C)cc3O2)cc1 (racemic)	Not Active	3.35 µM	> 30	–

SMILES	inhibition (INH) [2]	IC50 [3]	Ratio IC50 (Homo sapiens)	other results
COc1ccc2c(=S)cc(-c3ccc(C)cc3)oc2c1	–	7.61 µM	> 13	inhibition at 100 µM [2]: 40%
O=c1c(O)c(-c2ccc(O)c(O)c2)oc2cc(O)cc(O)c12 [QUERCETIN]	–	–	–	IC50 [5]: 2.8 µM; IC50 [6]: 90 µM
O=c1cc(-c2ccc(O)cc2)oc2cc(O)cc(O)c12 [APIGENIN]	–	–	–	IC50 [5]: 1.7 µM; IC50 [6]: 12.8 µM
COc1cc(-c2cc(=O)c3c(O)c(OC)c(O)cc3o2)ccc1O [JACEOSIDINE]	–	–	–	IC50 [1]: 19 µM
COc1ccc(-c2cc(=O)c3ccc(C)cc3o2)cc1	–	–	–	inhibition at 100 µM [2]: 40%; inhibition at 100 µM [4]: 40%
O=C1CC(c2ccccc2)Oc2ccccc21 (racemic) [FLAVANONE]	Not Active	2.87 µM	> 35	–
COc1ccc2c(c1)OC(c1ccc(C)cc1)CC2=O (racemic)	Not Active	0.55 µM	> 182	–
O=C1c2c(O)cc(O)cc2O[C@H](c2ccc(O)c(O)c2)[C@H]1O [(+)-TAXIFOLIN]	–	–	–	IC50 [1]: 155 µM
COc1ccc(C2CC(=O)c3ccc(F)cc3O2)cc1 (racemic)	Not Active	0.17 µM	> 588	–
COc1ccc2c(c1)O[C@H](c1ccc(F)cc1)CC2=O	Not Active	0.16 µM	> 625	–
COc1ccc(-c2cc(=O)c3ccc(OC)cc3o2)cc1 [4,7-DIMETHOXYFLAVONE]	Not Active	49.7 µM	> 2	–
O=C1CC(c2ccccc2)Oc2cc(F)ccc21 (racemic)	Not Active	3.77 µM	> 27	–
O=C1c2c(O)cc(O)cc2O[C@H](c2ccc(O)cc2)[C@H]1O [DIHYDROKAEMPFEROL]	–	–	–	IC50 [1]: 153 µM
COc1ccc2c(=O)cc(-c3ccc(C)cc3)oc2c1	Not Active	11.3 µM	> 8.8	–
COc1ccc(C2CC(=O)c3ccccc3O2)cc1 (racemic)	Not Active	2.2 µM	> 45	–
O=c1cc(-c2ccc(F)cc2)oc2ccccc12	–	–	–	inhibition at 100 µM [2]: 40%; inhibition at 100 µM [4]: 40%
COc1ccc2c(c1)O[C@@H](c1ccc(F)cc1)CC2=O	Not Active	0.2 µM	> 500	–
Fc1ccc(-c2cc(=S)c3ccc(F)cc3o2)cc1	Not Active	6.89 µM	> 15	–
COc1ccc2c(=O)cc(-c3ccc(F)cc3)oc2c1	Not Active	5.14 µM	> 19	–
